Structures are written as SMILES. pIC50: −log10 of the molar value. Activity calls are given as the source filed them. No cut-off for these calls is given here.

In test [1] the test system is RAW264.7. Kind of test: Antiinflammatory activity in mouse RAW264.7 cells assessed as inhibition of LPS-induced TNFalpha production at 10 uM incubated for 2 hrs prior to LPS-challenge measured after 22 hrs by ELISA relative to control. It counts as functional. The method in brief:
(§1)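 RAW264.7 cells grown in DMEM with 10% FBS at 37 °C, 5% CO2, plated at 1.2 × 10^6/plate overnight. Compound pretreatment 2 h (screen at 10 μM; dose-response at 2.5, 5.0, 10 μM), then LPS 0.5 μg/mL for 22 h. Medium TNF-α or IL-6 measured by ELISA, normalized to cell protein, expressed as % of LPS control; IC50 derived from dose series.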

For test [2], the system named is RAW264.7. Nature of the test: Antiinflammatory activity in mouse RAW264.7 cells assessed as inhibition of LPS-induced IL6 production at 10 uM incubated for 2 hrs prior to LPS-challenge measured after 22 hrs by ELISA relative to control. Format: functional. The method in brief: as §1
Test [3] deals with RAW264.7. Nature of the test: Antiinflammatory activity in mouse RAW264.7 cells assessed as inhibition of LPS-induced TNFalpha production at 10 uM incubated for 2 hrs prior to LPS-challenge measured after 22 hrs by ELISA. It counts as functional, cell-based. The method, boiled down:
as §1

In test [4] the test system is RAW264.7. Nature of the test: Antiinflammatory activity in mouse RAW264.7 cells assessed as inhibition of LPS-induced IL6 production at 10 uM incubated for 2 hrs prior to LPS-challenge measured after 22 hrs by ELISA. It counts as functional, cell-based. The method, boiled down:
as §1

Test [5] deals with Peritoneal macrophage cell. Nature of the test: Antiinflammatory activity in ICR mouse primary peritoneal macrophages assessed as downregulation of LPS-induced COX-2 mRNA expression at 10 uM incubated for 2 hrs prior to LPS-challenge measured after 6 hrs by RT-qPCR analysis. Format: functional, cell-based. The method, boiled down:
(§2)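 Macrophages pretreated 2 h with compound at 10 μM or vehicle, then LPS 0.5 μg/mL for 6 h. mRNA of TNF-α, IL-6, COX-2, IL-1β and IL-12 quantified by RT-qPCR, normalized to β-actin mRNA and expressed as ratio to DMSO. Mean ± SD of four to seven independent experiments.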

For test [6], the system named is Peritoneal macrophage cell. Kind of test: Antiinflammatory activity in ICR mouse primary peritoneal macrophages assessed as downregulation of LPS-induced IL-1beta mRNA expression at 10 uM incubated for 2 hrs prior to LPS-challenge measured after 6 hrs by RT-qPCR analysis. Format: functional, cell-based. The method in brief:
as §2

The test system of test [7] is Peritoneal macrophage cell. Nature of the test: Antiinflammatory activity in ICR mouse primary peritoneal macrophages assessed as downregulation of LPS-induced IL-12 mRNA expression at 10 uM incubated for 2 hrs prior to LPS-challenge measured after 6 hrs by RT-qPCR analysis. It counts as functional, cell-based. The method in brief: as §2
The species named for a further test is Mus musculus. Nature of the test: Inhibition of LPS-induced ERK phosphorylation in ICR mouse primary peritoneal macrophages at 10 uM incubated for 2 hrs prior to LPS-challenge measured after 1 hr by Western blot analysis. The method, boiled down: (§3)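 Cells pretreated 2 h with DMSO or compound (10 μM in the single-concentration set; 2.5, 5.0, 10, 20 μM in the dose series), then LPS 0.5 μg/mL for 1 h. p-ERK, ERK, p-p38 and p38 detected by Western blot with actin loading control; optical density ratio reported. Mean ± SE, three independent experiments.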

For test [8], the target named is MAP kinase p38 (Mus musculus) (UniProt P47811+O08911+Q9WUI1+Q9Z1B7). Kind of test: Inhibition of LPS-induced p38 phosphorylation in ICR mouse primary peritoneal macrophages at 10 uM incubated for 2 hrs prior to LPS-challenge measured after 1 hr by Western blot analysis. The method in brief: as §3
Test [9] concerns Peritoneal macrophage cell. Kind of test: Antiinflammatory activity in ICR mouse primary peritoneal macrophages assessed as downregulation of high glucose-induced TNFalpha mRNA expression at 10 uM incubated for 2 hrs prior to high glucose-challenge measured after 3 hrs by RT-qPCR analysis. Format: functional, cell-based. The method, boiled down:
(§4)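 Peritoneal macrophages (1 × 10^6) pretreated with compound (10 μM) or DMSO for 2 h, then high glucose (25 mM) for 3 h. Low-glucose reference cells kept in RPMI-1640 with 5.5 mM glucose. TNF-α, IL-1β, IL-6 and IL-12 mRNA measured by RT-qPCR on whole-cell RNA. Mean ± SEM, three independent experiments run in duplicate.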

Test [10] concerns Peritoneal macrophage cell. Kind of test: Antiinflammatory activity in ICR mouse primary peritoneal macrophages assessed as downregulation of high glucose-induced IL1beta mRNA expression at 10 uM incubated for 2 hrs prior to high glucose-challenge measured after 3 hrs by RT-qPCR analysis. It counts as functional, cell-based. The method, boiled down:
as §4

The subject of test [11] is Peritoneal macrophage cell. Nature of the test: Antiinflammatory activity in ICR mouse primary peritoneal macrophages assessed as downregulation of high glucose-induced IL12 mRNA expression at 10 uM incubated for 2 hrs prior to high glucose-challenge measured after 3 hrs by RT-qPCR analysis. It counts as functional, cell-based. The method in brief:
as §4

The subject of test [12] is Peritoneal macrophage cell. Kind of test: Antiinflammatory activity in ICR mouse primary peritoneal macrophages assessed as downregulation of high glucose-induced IL6 mRNA expression at 10 uM incubated for 2 hrs prior to high glucose-challenge measured after 3 hrs by RT-qPCR analysis. Format: functional, cell-based. The method in brief:
as §4

Test [13] concerns RAW264.7. Kind of test: Antiinflammatory activity in mouse RAW264.7 cells assessed as inhibition of LPS-induced IL6 production incubated for 2 hrs prior to LPS-challenge measured after 22 hrs by ELISA. It counts as functional, cell-based. The method, boiled down: as §1
Test [14] deals with RAW264.7. Nature of the test: Antiinflammatory activity in mouse RAW264.7 cells assessed as inhibition of LPS-induced TNFalpha production incubated for 2 hrs prior to LPS-challenge measured after 22 hrs by ELISA. Format: functional, cell-based. The method in brief:
as §1

Test [15] concerns Peritoneal macrophage cell. Kind of test: Antiinflammatory activity in ICR mouse primary peritoneal macrophages assessed as downregulation of LPS-induced TNF-alpha mRNA expression at 10 uM incubated for 2 hrs prior to LPS-challenge measured after 6 hrs by RT-qPCR analysis. It counts as functional, cell-based. The method in brief: as §2
Test [16] relates to Peritoneal macrophage cell. Kind of test: Antiinflammatory activity in ICR mouse primary peritoneal macrophages assessed as downregulation of LPS-induced IL-6 mRNA expression at 10 uM incubated for 2 hrs prior to LPS-challenge measured after 6 hrs by RT-qPCR analysis. Format: functional, cell-based. The method in brief:
as §2

`COc1cc(C(=O)/C=C/c2ccc(N(C)C)cc2)cc(OC)c1OC`: the inhibition at 10 µM is 61.2% with RAW264.7 [1] and 73.4% with RAW264.7 [2]. The inhibition result (in the test with RAW264.7 [3]; in the test with RAW264.7 [4]; in the test filed under Mus musculus; in test [8]) was “Active” in each case. The outcome in test [5], in test [6] and in [12] was inactive. For the same molecule, the outcome in test [7], in test [9], in [10], in test [11], in [15] and in [16] was Active. Also, the negative logarithm of the IC50 (pIC50) in the test with RAW264.7 [13] is 5.16; in the test with RAW264.7 [14], 5.54. For the same molecule, the inhibition result in the test with RAW264.7 [13] and with RAW264.7 [14] was “Dose-dependent effect” in each case.

The record behind these values is ChEMBL document CHEMBL2010644, “Evaluation and discovery of novel synthetic chalcone derivatives as anti-inflammatory agents” (J Med Chem, 2011).
